# Source: PubChem (The Scripps Research Institute Molecular Screening Center)
# GAA850 FXN act: activators of GAA850 frataxin (FXN) promoter; activation, % at 6 µM; HEK293 lucGAA850 FXN promoter luciferase reporter, 24 h; percent of 10 µM SAHA response; actives 0.56% (n = 360,000);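 active = activation above the average of all compounds screened plus 3 SD, cutoff fixed separately per campaign, cut at about 7.5% in these data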;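 note: 0% = DMSO wells and 100% = 10 µM SAHA wells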
# MC4R antagonist: human MC4R antagonism in cAMP assay | MC4R-expressing cells, MTII-stimulated cAMP, LANCE TR-FRET | P32245 | actives 0.48% (n = 360,000) | inhibition, % at 6.5 µM;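 active = inhibition above its plate's cutoff, the mean of tested wells on that plate plus 3 SD, cut at about 29% in these data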;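 note: 0% = Melanotan II alone and 100% = Melanotan II plus saturating MCL0020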
#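 System – human MC4R-expressing U2OS cells · Also added – Melanotan II · Dosing – one concentration, 6.5 µM nominal · Timing – 30-min compound, 1-h challenge, 1-h detection, room temperature · Measured by – Eu-cAMP/anti-cAMP TR-FRET, emission 671 nm · Replicates – singlicate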
# m5-HT2A agonist: agonists of mouse serotonin 5-HT2A receptor (HTR2A); P35363; CHO-K1 mHTR2A beta-arrestin complementation, luminescence; percent of 30 µM serotonin response; activation, % at 7.6 µM; actives 0.66% (n = 360,000); AID 624169;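 active = activation above a run cutoff, the mean activation of all tested compounds plus 3 SD, cut at about 14% in these data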;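 note: 0% = plate median of compound wells and 100% = 30 µM serotonin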
# Target sequence (P35363 whole entry, looked up): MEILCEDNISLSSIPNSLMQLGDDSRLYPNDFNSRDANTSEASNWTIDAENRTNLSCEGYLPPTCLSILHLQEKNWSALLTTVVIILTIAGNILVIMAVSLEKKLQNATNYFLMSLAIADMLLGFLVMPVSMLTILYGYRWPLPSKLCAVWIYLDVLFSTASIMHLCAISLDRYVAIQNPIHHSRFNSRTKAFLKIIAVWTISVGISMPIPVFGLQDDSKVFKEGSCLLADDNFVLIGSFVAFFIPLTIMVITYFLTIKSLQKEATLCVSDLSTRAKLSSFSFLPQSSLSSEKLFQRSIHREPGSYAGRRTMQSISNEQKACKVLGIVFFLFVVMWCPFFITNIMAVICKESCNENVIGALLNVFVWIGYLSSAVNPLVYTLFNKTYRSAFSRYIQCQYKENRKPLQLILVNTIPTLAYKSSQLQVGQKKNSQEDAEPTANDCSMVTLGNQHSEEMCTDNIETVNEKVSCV
# AHR act: activates the human aryl hydrocarbon receptor; P35869; AHR-responsive luciferase reporter cells, luminescence; activation, % at 5 µM; actives 2.5% (n = 320,000); AID 2796; in the data active = activation above about 47%;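 note: 0% = vehicle wells and 100% = reference agonist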
# MC4R barr agon: agonists of human melanocortin 4 receptor (MC4R) beta-arrestin; P32245; U2OS MC4R beta-arrestin complementation, luminescence; percent of melanotan II response, DMSO zero; activation, % at 8.9 µM; actives 0.98% (n = 360,000); AID 540308;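 active = activation above a per-plate cutoff, the mean activation of sample wells on that plate plus 3 SD, cut at about 8% in these data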
# AHR act confirm: human AHR activation, confirmation. shares compounds with AHR act. AID 2845. human cells, AHR-responsive luciferase reporter, luminescence. actives 87% (n = 2,300). activation, % at 9 µM; in the data active = activation above about 49%;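 note: HepG2 hepatoma cells carrying a DRE-driven firefly luciferase reporter; 0% = vehicle wells and 100% = reference agonist wells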
# PXR counter: activates human PXR in AHR activator counter-screen; shares compounds with AHR act; cell-based PXR reporter, luciferase luminescence; activation, % at 11.6 µM; actives 88% (n = 2,300); in the data active = activation above about 11%;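 note: human hepatoma DPX-2 cells expressing full-length human PXR; 0% = DMSO and 100% = reference agonist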
# Active calls of the source: *; . = no result given. Sampled rows, rich in hits. Any-hit rate of the full collection: about 4.7%.
SMILES,GAA850 FXN act,MC4R antagonist,m5-HT2A agonist,AHR act,MC4R barr agon,others
Oc1ccc(O)c2c1C1(Cl)C(Cl)=C(Cl)C2(Cl)C1(Cl)Cl,1,12,-5,.,-3,
CNC(=O)Oc1cccc(-c2cn3cc(Cl)ccc3n2)c1,4,-5,3,96*,0,AHR act confirm=33;PXR counter=13*
Cc1ccc(-n2c(C)cc(/C=C3/C(=O)NC(=O)N(Cc4ccco4)C3=O)c2C)cc1,1,3,-4,0,-1,
COc1ccc2c(c1)C1(C(=O)O)CC=CCC1(C(=O)O)C2 (stereo not given),0,2,6,.,-3,
CCC(=NCc1ccco1)c1c(O)n(-c2ccccc2C)c(=O)[nH]c1=O,0,12,1,-1,-1,
COc1ccccc1N=Cc1c(O)n(C)c(=O)n(C)c1=O,1,1,-1,73*,-3,
O=c1c2ccccc2nc(/C=C/c2ccccc2O)n1-c1ccccc1O,0,5,9,47*,-2,
COCCOC(=O)c1c(N)n(Cc2ccco2)c2nc3ccccc3nc12,-1,12,5,82*,1,AHR act confirm=36;PXR counter=91*
CCOC(=O)c1c(C)n(CCOC)c2ccc(O)cc12,0,-2,2,92*,-1,AHR act confirm=80*;PXR counter=19*
Cc1c(CCN)ccc2c1[nH]c1ccccc12,1,-3,-1,92*,0,AHR act confirm=29;PXR counter=13*
CC(=O)OC1CC(OC2C(O)CC(OC3C(O)CC(OC4CCC5(C)C(CCC6C5CC(O)C5(C)C(C7=CC(=O)OC7)CCC65O)C4)OC3C)OC2C)OC(C)C1OC1OC(CO)C(O)C(O)C1O (stereo not given),-14,2,-5,.,24*,
CC1Oc2cc3c(-c4c(O)cc(O)c5c(O)c6c(cc45)OC(C)C(C)C6=O)c(O)cc(O)c3c(O)c2C(=O)C1C (stereo not given),-6,20,-4,-2,9.7*,
CC1CN2C(=O)C1(c1ccccc1)C(=O)NC2=S (stereo not given),2,17,-4,.,0,
O=c1c2ccccc2nc(-c2ccccc2)n1-c1ccccc1O,0,3,-2,63*,-1,
CC(=O)N(C)C1=Nc2ccc(Cl)cc2C(c2ccccc2)=[N+]([O-])C1,-1,4,-3,.,-2,
CCN(CCCl)c1cc(CN(C)C)cc(NC(=O)c2ccc(C(=O)Nc3cc(CN(C)C)cc(N(CC)CCCl)c3)cc2)c1,-15,-1,-6,.,-1,
CCOC(=O)c1c(C)n(Cc2ccco2)c2c1cc(O)c1ccccc12,1,2,0,51*,6,
CC(C)C[C@H]1C(=O)N2CCC[C@H]2[C@]2(O)O[C@](NC(=O)[C@@H]3C=C4c5cccc6[nH]cc(c56)C[C@H]4N(C)C3)(C(C)C)C(=O)N12,0,-11,49*,4,1,
CN(C)C(Cc1ccccc1)C(=O)c1c[nH]c2ccccc12 (stereo not given),-1,-5,-6,15,-1,
COC(=O)C1=C(c2cc3ccccc3o2)C[C@@H]2CC[C@H]1N2C(=O)NCCCOC(C)C,1,7,5,0,1,
COC(=O)C1=C(c2cccc(OCc3ccccc3)c2)C[C@@H]2CC[C@H]1N2C(=O)NCc1cc(C)oc1C(F)(F)F,-5,24,-3,-1,-1,
O=c1c2ccccc2nc(-c2ccccc2)n1-c1ccccc1,0,-1,6,0,3,
CC12CC[C@H]3[C@@H](CCC4(O)C[C@H](O)CCC34/C=N/NC(=O)Cc3ccccc3)C1(O)CCC2C1=CC(=O)OC1 (stereo not given in full),1,-4,7,-2,1,
Cc1ccc2nc3c(cc2c1)CC1(C(=O)N(C)C(=O)N(C)C1=O)C1COCCN31 (stereo not given),4,11,6,38,-1,
C[C@]1(O)CCC2C3CC[C@H]4C[C@@H](OC(=O)CNC(=O)CN)CC[C@]4(C)C3CC[C@@]21C (stereo not given in full),1,-1,-1,0,-1,
SMILES,GAA850 FXN act,MC4R antagonist,m5-HT2A agonist,AHR act,MC4R barr agon,others
CNC(=O)Oc1ccc(-c2cn3cc(C)ccc3n2)cc1,0,-12,2,-7,1,
C[C@]12CC[C@H](O)C[C@H]1CC[C@@H]1[C@@H]2CC[C@]2(C)[C@@H](C3=CC(=O)OC3)CC[C@]12O,-13,21,1,2,34*,
CCS(=O)(=O)Nc1cccc(C(=C2CCCCC2)c2cnc[nH]2)c1,-2,7,2,58*,0,
CCCCCP(=O)(O)c1ccccc1,1,4,5,0,0,
O=c1c2ccccc2nc(-c2ccccc2)n1-n1cccc1,0,9,1,74*,-1,
CN1C(=O)/C(=C\c2ccc(N3CCCCC3)o2)C(=O)NC1=S,5,-29,6,6,-3,
C=C(C=O)C[C@@H]1C[C@H](O)C2OC3C[C@]4(C)OC5/C=C\CC6OC7C(CC=CCC6OC5CCCC4OC3CC2O1)OC1CC2OC3CC(=O)OC3C[C@@H](C)C[C@@]2(C)OC1C[C@@H]7C (stereo not given in full),.,.,.,-1,.,
Cc1ccc2nc3c(cc2c1)CC1(C(=O)N(C)C(=O)N(C)C1=O)C1CCCCN31 (stereo not given),0,17,3,85*,-1,AHR act confirm=78*;PXR counter=72*
CC(C)N1CCN(Cc2cccc3c2OCO3)CC1CCO (stereo not given),3,-7,6,3,-3,
CC[C@@H](CO)NC(=O)[C@@H]1C=C2c3cccc4c3c(cn4C)C[C@H]2N(C)C1,2,-10,.,6,-1,
CC1=CC2OC3CC4OC(=O)C=CC=CC(=O)OCCC(C)C(O)C(=O)OCC2(CC1)C4(C)C31CO1 (stereo not given),-16,37*,5,.,8.9*,
c1cncc(C2CCCCN2)c1 (stereo not given),-1,17,-1,3,-1,
Cc1ccc2cc(C=C(C#N)C#N)c(Cl)nc2c1,4,-9,0,88*,-4,AHR act confirm=31;PXR counter=21*
CC1CN(c2ccc([N+](=O)[O-])c3cccnc23)CC(C)N1 (stereo not given),9.6*,19,0,10,-1,
COC(=O)C1=C(c2c(C)noc2C)C[C@@H]2CC[C@H]1N2C(=O)N1CCCC1,-2,4,-4,0,-1,
Cc1ccc(C[n+]2c(-c3ccc(C)cc3)cc(-c3ccc(C)cc3)cc2-c2ccc(C)cc2)cc1,-14,2,17*,-15,56*,
c1cc2c(cc1N1CCOCC1)CNCc1cnnn1-2,.,.,5,.,.,
